ChEMBL document CHEMBL2331267 (J Med Chem, 2013)

Columns and labels:
Acid ceramidase [1] = biological target: T1, Acid ceramidase (Rattus norvegicus, UniProt Q6P7S1); experiment: Inhibition of rat recombinant acid ceramidase expressed in human HEK293 cells using N-lauroylceramide as substrate incubated for 30 mins prior to substrate addition measured after 30 mins by LC/MS analysis
T1 sequence (Q6P7S1 whole entry): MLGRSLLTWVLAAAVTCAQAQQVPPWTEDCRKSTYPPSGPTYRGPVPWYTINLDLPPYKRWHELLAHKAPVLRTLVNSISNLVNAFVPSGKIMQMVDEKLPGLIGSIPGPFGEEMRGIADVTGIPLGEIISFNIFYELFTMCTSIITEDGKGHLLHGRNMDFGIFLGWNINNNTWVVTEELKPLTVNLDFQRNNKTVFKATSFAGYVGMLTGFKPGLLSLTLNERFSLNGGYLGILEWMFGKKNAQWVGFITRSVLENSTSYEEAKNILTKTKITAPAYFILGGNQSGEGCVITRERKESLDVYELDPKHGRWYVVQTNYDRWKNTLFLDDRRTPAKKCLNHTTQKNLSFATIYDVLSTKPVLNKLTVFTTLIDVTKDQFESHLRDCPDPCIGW
Method in brief: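 Rat AC from cell lysate: sucrose/Tris homogenate, 12000g pellet, freeze–thaw in PBS, 105000g supernatant. Enzyme (50 μg protein) preincubated 30 min, 37 °C, with inhibitor (final DMSO 1%) in pH 4.5 phosphate/citrate buffer with 0.1% NP-40, 150 mM NaCl, 3 mM DTT; 100 μM N-lauroylceramide, 30 min, 37 °C; lauric acid quantified by LC/MS against heptadecanoic acid standard.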

[2] = Antiproliferative activity against human SW403 cells after 72 hrs by MTT assay; type: functional, cell-based; settings: SW-403, 72 h
Method in brief: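 SW403 cells exposed to compounds for 72 h; viability read by MTT reduction, n=4 per drug concentration; EC50 derived from concentration–response.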

[3] = Chemical stability of the compound in DMSO-d6 solution after 120 mins by LC/MS analysis; type: physicochemical; settings: 2 h
Acid ceramidase [4] = biological target: T2, Acid ceramidase (Homo sapiens, UniProt Q13510); experiment: Inhibition of acid ceramidase (unknown origin)
T2 sequence (Q13510 whole entry): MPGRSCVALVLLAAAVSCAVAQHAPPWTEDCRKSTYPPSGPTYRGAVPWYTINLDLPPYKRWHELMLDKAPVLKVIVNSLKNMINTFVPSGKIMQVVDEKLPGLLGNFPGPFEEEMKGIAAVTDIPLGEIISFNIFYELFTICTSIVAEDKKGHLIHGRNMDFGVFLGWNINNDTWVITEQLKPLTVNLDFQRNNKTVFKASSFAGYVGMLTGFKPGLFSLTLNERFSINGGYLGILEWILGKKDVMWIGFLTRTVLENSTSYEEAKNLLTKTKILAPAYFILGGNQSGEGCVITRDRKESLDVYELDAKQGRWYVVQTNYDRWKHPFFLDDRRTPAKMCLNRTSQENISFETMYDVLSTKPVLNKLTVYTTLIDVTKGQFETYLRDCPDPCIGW

[5] = Chemical stability of the compound in buffer at pH 4.5 after 30 mins by LC/MS analysis; type: physicochemical; settings: read-out: Stability

Row | SMILES | IC50 (Acid ceramidase [1]; read-out: IC50) [µM] | further results
1 | CCCCCCCNC(=O)n1ccc(=O)[nH]c1=O | 0.325 | –
2 | CCCCCCCCNC(=O)n1ccc(=O)[nH]c1=O | 0.283 | EC50 [2]: 20 µM
3 | CCCCCCNC(=O)N1CCC(=O)NC1=O | – | IC50 (Acid ceramidase [1]; hek293): Not Active
4 | CCCCCCNC(=O)n1cc(-c2ccccc2)c(=O)[nH]c1=O | – | EC50 [2]: 24 µM
5 | CCCCCCNC(=O)n1cc(F)c(=O)n(C(=O)c2ccccc2)c1=O | 0.02 | –
6 | CCCCCCNC(=O)n1cc(F)c(=O)n(C(=O)OC)c1=O | 0.007 | –
7 | CCCCCCNC(=O)n1c(Cl)cc(=O)[nH]c1=O | – | IC50 (Acid ceramidase [1]; hek293): ND(Unstable); Stability [3]: Unstable
8 | CCCCCCNC(=O)n1cc(F)c(=O)n(C(=O)C(C)C)c1=O | 0.021 | –
9 | CCCCCCNC(=O)n1cc(F)c(=O)n(CC2CC2)c1=O | 0.061 | –
10 | CCCCCNC(=O)n1ccc(=O)[nH]c1=O | 2.1 | –
11 | CCCCCCNC(=O)n1ccc(=O)[nH]c1=O | – | IC50 (Acid ceramidase [1]; hek293, read-out: IC50): 0.426 µM
12 | CCCCCCNC(=O)n1cc(C)c(=O)[nH]c1=O | 1.46 | –
13 | CCCCCCNC(=O)n1cc(F)c(=O)n(C)c1=O | 0.013 | EC50 [2]: 22 µM
14 | CCCCCCNC(=O)n1cc(F)c(=O)n(C(=O)OCC)c1=O | 0.012 | –
15 | CCCCNC(=O)n1ccc(=O)[nH]c1=O | 8.5 | –
16 | CCCCCCNC(=O)n1cc(F)c(=O)n(C(=O)OCC(C)C)c1=O | 0.016 | –
17 | CCCCCCCCCNC(=O)n1ccc(=O)[nH]c1=O | 0.464 | –
18 | CCCCCCNC(=O)n1cc(C(F)(F)F)c(=O)[nH]c1=O | – | IC50 (Acid ceramidase [1]; hek293, read-out: IC50): 0.012 µM
19 | CCCCCCN(C)C(=O)n1ccc(=O)[nH]c1=O | – | IC50 (Acid ceramidase [1]; hek293): Not Active
20 | CCCCCCNC(=O)n1c(C)c(C)c(=O)[nH]c1=O | – | IC50 (Acid ceramidase [1]; hek293): ND(Unstable); Stability [3]: Unstable
21 | CCCCCCCCNC(=O)n1cc(F)c(=O)[nH]c1=O | 0.046 | –
22 | CCCCCCCC/C=C\CCCCCCCC(=O)NCCO [OLEOYLETHANOLAMIDE] | – | Ki (Acid ceramidase [4]): 500 µM
23 | CCCCCCNC(=O)n1cc(F)c(=O)n(CC)c1=O | 0.018 | –
24 | CCCCCCNC(=O)n1cc(CC)c(=O)[nH]c1=O | 0.733 | –
25 | CCCCCCNC(=O)n1cc(F)c(=O)[nH]c1=O [CARMOFUR] | – | IC50 (Acid ceramidase [1]; hek293, read-out: IC50): 0.029 µM
26 | CCCCCCNC(=O)n1ccc(=O)n(C)c1=O | 0.053 | –
27 | CCCCCCCCNC(=O)n1cc(F)c(=O)n(C(=O)OC)c1=O | 0.004 | –
28 | CCCCCCNC(=O)n1cc(C#N)c(=O)[nH]c1=O | – | IC50 (Acid ceramidase [1]; hek293): ND(Unstable); remaining at 0.5 h [5]: 22%
